The record followed here is publication PMC9494671 (ACS Omega, 2022).

Data set [1] has as its system Human colorectal carcinoma cell line (HCT-116). As to the kind of experiment: MTT cytotoxicity assay, HCT-116. Type of data set: cell-based. The conditions noted are these: for IC50: Homo sapiens, HCT-116, 24 h, read-out: IC50 (μM) HCT-116; for cytotoxic activity, class in words, HCT-116: MTT assay. The method in brief: (§1)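 Cells grown in RPMI-1640 with 10% FBS, penicillin 100 units/mL and streptomycin 100 μg/mL at 37 °C, 5% CO2. Seeded at 1.0 × 10^4 cells/well for 48 h, then exposed to a range of test compound concentrations for 24 h, with CA-4 as positive control. MTT (5 mg/mL solution) added for 4 h, formazan dissolved in DMSO, absorbance read at 570 nm. IC50 = 50% growth inhibition, mean ± SD.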

The subject of data set [2] is tubulin. In words: In vitro tubulin polymerization inhibition assay. The data set is classed as biochemical. The conditions noted are these: read-out: IC50 (μM) tubulin polymerization inhibition; 4 mg/mL tubulin, 37 °C, OD340, mean ± SD from three independent experiments.
For data set [3], the system named is Epitheloid cervix carcinoma cell line (HeLa). As to the kind of experiment: MTT cytotoxicity assay, HeLa. The conditions noted are these: for IC50: Homo sapiens, 24 h, read-out: IC50 (μM) HeLa; for cytotoxic activity, class in words, HeLa: MTT assay. The data set is classed as cell-based, human. The method in brief: as §1
Background: Tetrazolium assays rely on reduction of a dye to a coloured formazan, in cell work by metabolically active cells.

The subject of data set [4] is Human hepatocellular carcinoma cell line (HepG2). In words: MTT cytotoxicity assay, HepG2. Type of data set: cell-based. The conditions noted are these: for IC50: Homo sapiens, HepG2, 24 h, read-out: IC50 (μM) HePG2; for cytotoxic activity, class in words, HepG2: MTT assay. The procedure, abridged: as §1
Data set [5] has as its system Human breast adenocarcinoma cell line (MCF-7). In words: MTT cytotoxicity assay, MCF-7. Type of data set: cell-based. The conditions noted are these: for IC50: Homo sapiens, MCF7, 24 h, read-out: IC50 (μM) MCF-7; for cytotoxic activity, class in words, MCF-7: MTT assay. The procedure, abridged:
as §1

Consider `COc1cc(-c2csc(NC(=O)CN3CCOCC3)n2)cc(OC)c1OC` [Compound 6e, 2-Morpholino-N-(4-(3,4,5-trimethoxyphenyl)thiazol-2-yl)acetamide], for which the IC50 – broadly, the concentration that inhibits the measured activity by half – worked out at 18 ± 0.9 µM in data set [1]; 3.72 ± 0.23 µM in data set [2]; 58.8 ± 2.9 µM in data set [3]; 19.8 ± 1 µM in data set [4]; 39.1 ± 2 µM in data set [5]. For the same compound, the “cytotoxic activity, class in words, HCT-116” value (from here on “cytotoxic activity … HCT-116”) in data set [1] was “strong (11–20 (strong))”. Further, the “cytotoxic activity, class in words, HepG2” value (shortened to “cytotoxic activity … HepG2”) in data set [4] is “strong (11–20 (strong))”.
Regarding `COc1cc(-c2csc(NC(=O)CNc3ccc([N+](=O)[O-])cc3)n2)cc(OC)c1OC` [Compound 7c, 2-((4-Nitrophenyl)amino)-N-(4-(3,4,5-trimethoxyphenyl)thiazol-2-yl)acetamide], the half-maximal inhibitory concentration (IC50) in data set [1] came to 7.3 ± 0.4 µM; in data set [2], 2 ± 0.12 µM; in data set [3], 9.85 ± 0.5 µM; in data set [4] it was 6.26 ± 0.3 µM; in data set [5], 10 ± 0.5 µM.
Regarding `COc1cc(-c2csc(NC(=O)CNc3ccc(Br)cc3)n2)cc(OC)c1OC` [Compound 7b, 2-((4-Bromophenyl)amino)-N-(4-(3,4,5-trimethoxyphenyl)thiazol-2-yl)acetamide], the IC50 amounted to 9.35 ± 0.5 µM in data set [1], 13.1 ± 0.7 µM in data set [3], 34.2 ± 1.7 µM in data set [4] and 44.8 ± 2.2 µM in data set [5].
Turning to `COc1cc(-c2csc(NC(=O)CN3CCN(c4ccc(F)cc4)CC3)n2)cc(OC)c1OC` [Compound 6d, 2-(4-(4-Fluorophenyl)piperazin-1-yl)-N-(4-(3,4,5-trimethoxyphenyl)thiazol-2-yl)acetamide], the IC50 in data set [1] amounted to 15.7 ± 0.8 µM; in data set [2], 5 ± 0.3 µM; in data set [3] it was 18.7 ± 0.9 µM; in data set [4], 4.03 ± 0.2 µM; in data set [5], 9.64 ± 0.5 µM.
As for `COc1cc(-c2csc(NC(=O)CN/N=C3\C(=O)Nc4ccc(Cl)cc43)n2)cc(OC)c1OC` [Compound 9a, (Z)-2-(2-(5-Chloro-2-oxoindolin-3-ylidene)hydrazinyl)-N-(4-(3,4,5-trimethoxyphenyl)thiazol-2-yl)acetamide], the half-inhibitory concentration (IC50) in data set [1] was determined as 10.1 ± 0.5 µM; in data set [2], 2.38 ± 0.14 µM; in data set [3], 10.6 ± 0.5 µM; in data set [4], 7.32 ± 0.4 µM; in data set [5], 9.8 ± 0.5 µM.
For `COc1cc(-c2csc(NC(=O)CNc3ccc(Br)c(C(F)(F)F)c3)n2)cc(OC)c1OC` [Compound 7d, 2-((4-Bromo-3-(trifluoromethyl)phenyl)amino)-N-(4-(3,4,5-trimethoxyphenyl)thiazol-2-yl)acetamide] the same measures were 33.1 ± 1.7 µM, 3.42 ± 0.21 µM, 29.8 ± 1.5 µM, 28.1 ± 1.4 µM and 41.4 ± 2.1 µM.
On to `COc1cc(-c2csc(NC(=O)CN3CCN(C)CC3)n2)cc(OC)c1OC` [Compound 6b, 2-(4-Methylpiperazin-1-yl)-N-(4-(3,4,5-trimethoxyphenyl)thiazol-2-yl)acetamide], for which the half-inhibitory concentration (IC50) was 83.7 ± 4.2 µM in data set [1], 87.3 ± 4.4 µM in data set [3], 74.6 ± 3.7 µM in data set [4] and 65.3 ± 3.3 µM in data set [5].
As to `COc1cc(-c2csc(NC(=O)NCCNc3ccccc3)n2)cc(OC)c1OC` [Compound 12, 1-(2-(Phenylamino)ethyl)-3-(4-(3,4,5-trimethoxyphenyl)thiazol-2-yl)urea], the IC50 in data set [1] is 88.5 ± 4.4 µM; in data set [3], 91.8 ± 4.6 µM; in data set [4], greater than 100 µM; in data set [5] it was greater than 100 µM.
In the case of `CCN1CCN(CC(=O)Nc2nc(-c3cc(OC)c(OC)c(OC)c3)cs2)CC1` [Compound 6c, 2-(4-Ethylpiperazin-1-yl)-N-(4-(3,4,5-trimethoxyphenyl)thiazol-2-yl)acetamide], the IC50 in data set [1] turned out to be 37.2 ± 1.9 µM; in data set [3], 48.2 ± 2.4 µM; in data set [4], 33.9 ± 1.7 µM; in data set [5] it was 41.4 ± 2.1 µM.
Turning to `COc1cc(-c2csc(NC(=O)CNN)n2)cc(OC)c1OC` [Compound 8, 2-Hydrazinyl-N-(4-(3,4,5-trimethoxyphenyl)thiazol-2-yl)acetamide], the IC50 in data set [1] came out at 5.32 ± 0.3 µM; in data set [2], 3.91 ± 0.24 µM; in data set [3], 6.15 ± 0.3 µM; in data set [4] it was 3.35 ± 0.2 µM; in data set [5] it was 8.66 ± 0.4 µM.
As for `COc1cc(-c2csc(NC(=O)CN3CCNCC3)n2)cc(OC)c1OC` [Compound 6a, 2-(Piperazin-1-yl)-N-(4-(3,4,5-trimethoxyphenyl)thiazol-2-yl)acetamide], the IC50 in data set [1] worked out at 28.9 ± 1.4 µM; in data set [2], 4.5 ± 0.27 µM; in data set [3], 47.7 ± 2.4 µM; in data set [4], 8.17 ± 0.4 µM; in data set [5], 40.9 ± 2 µM.
Consider `CCCCNCC(=O)Nc1nc(-c2cc(OC)c(OC)c(OC)c2)cs1` [Compound 5b, 2-(Butylamino)-N-(4-(3,4,5-trimethoxyphenyl)thiazol-2-yl)acetamide], for which the IC50 in data set [1] was determined as 24.4 ± 1.2 µM; in data set [3], 28.3 ± 1.4 µM; in data set [4], 10.9 ± 0.5 µM; in data set [5], 22.8 ± 1.1 µM. Also, the “cytotoxic activity … HepG2” value in data set [4] is reported as “strong (11–20 (strong))”.
As for `CCN1CCN(CCNC(=O)Nc2nc(-c3cc(OC)c(OC)c(OC)c3)cs2)CC1` [Compound 13a, 1-(2-(4-Ethylpiperazin-1-yl)ethyl)-3-(4-(3,4,5-trimethoxyphenyl)thiazol-2-yl)urea], in data set [1], the IC50 turned out to be 20.1 ± 1 µM and the “cytotoxic activity … HCT-116” value is “strong (11–20 (strong))”. Further, the IC50 in data set [2] came to 5.11 ± 0.31 µM. Also, in data set [3], the IC50 was found to be 32.4 ± 1.6 µM and the “cytotoxic activity, class in words, HeLa” value is reported as “moderate (21–50 (moderate))”. In data set [4], the IC50 was 14.2 ± 0.7 µM and the “cytotoxic activity … HepG2” value was “strong (11–20 (strong))”. In addition, in data set [5], the IC50 came to 16.9 ± 0.8 µM and the “cytotoxic activity, class in words, MCF-7” value is reported as “strong (11–20 (strong))”.
Turning to `COc1cc(-c2csc(NC(=O)CNc3ccccc3)n2)cc(OC)c1OC` [Compound 7a, 2-(Phenylamino)-N-(4-(3,4,5-trimethoxyphenyl)thiazol-2-yl)acetamide], in data set [1], the IC50 came out at 52.5 ± 2.6 µM and the “cytotoxic activity … HCT-116” value is reported as “weak (51–100 (weak))”. In addition, in data set [3], the IC50 is 54.1 ± 2.7 µM and the “cytotoxic activity, class in words, HeLa” value was “noncytotoxic (above 100 (noncytotoxic))”. Moreover, in data set [4], the IC50 turned out to be 94.1 ± 4.7 µM and the “cytotoxic activity … HepG2” value is given as “weak (51–100 (weak))”. Moreover, in data set [5], the IC50 is greater than 100 µM and the “cytotoxic activity, class in words, MCF-7” value is given as “weak (51–100 (weak))”.
As for `COc1cc(-c2csc(NC(=O)NCCN3CCOCC3)n2)cc(OC)c1OC` [Compound 13b, 1-(2-Morpholinoethyl)-3-(4-(3,4,5-trimethoxyphenyl)thiazol-2-yl)urea], the IC50 in data set [1] worked out at 27.4 ± 1.4 µM; in data set [3] it was 43.9 ± 2.2 µM; in data set [4] it was 25.7 ± 1.3 µM; in data set [5], 32 ± 1.6 µM.
The like results for `COc1cc(-c2csc(NC(=O)CNc3ccc(N4CCOCC4)cc3)n2)cc(OC)c1OC` [Compound 7e, 2-((4-Morpholinophenyl)amino)-N-(4-(3,4,5-trimethoxyphenyl)thiazol-2-yl)acetamide] were, in that order, 31.2 ± 1.6 µM, 41.5 ± 2.1 µM, 25.7 ± 1.3 µM and 35 ± 1.7 µM.
In the case of `COc1cc(-c2csc(NC(=O)CN/N=C3\C(=O)Nc4ccc(C)cc43)n2)cc(OC)c1OC` [Compound 9b, (Z)-2-(2-(5-Methyl-2-oxoindolin-3-ylidene)hydrazinyl)-N-(4-(3,4,5-trimethoxyphenyl)thiazol-2-yl)acetamide], the IC50 in data set [1] came out at 9.93 ± 0.5 µM; in data set [2], 4.21 ± 0.26 µM; in data set [3] it was 13.4 ± 0.7 µM; in data set [4], 8.04 ± 0.4 µM; in data set [5], 11.6 ± 0.6 µM.
